According to ChEMBL document CHEMBL4371014, “Novel Allosteric Ligands of γ-Aminobutyric Acid Transporter 1 (GAT1) by MS Based Screening of Pseudostatic Hydrazone Libraries” (J Med Chem, 2018):

target: Sodium- and chloride-dependent GABA transporter 1 (Mus musculus) (UniProt P31648); assay: Inhibition of NO711 binding to mouse GAT1 expressed in HEK293 cell membranes assessed as residual binding at 1 uM preincubated for 4 hrs followed by NO711 addition and measured after 40 mins by LC-ESI-MS/MS analysis relative to control
Summary of the method: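 Single hydrazones formed in situ in the presence of mouse GAT1 from one aldehyde (1.0 µM) and hydrazine (200 µM). Formation ran 4 h, then NO711 MS marker was added for 40 min. Specifically bound NO711 was freed from the target and quantified by LC-ESI-MS/MS. Results are % remaining specific binding, means±SD of four replicates.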

Row | SMILES | Activity [%]
1 | O=C(O)[C@H]1CNC[C@@H](CN/N=C/c2ccc(-c3ccc(F)c(C(F)(F)F)c3)o2)C1 (racemic) | 36
2 | O=Cc1csc2ccccc12 | 77
3 | Cc1cccc2cc(/C=N/NCC[C@@H]3CNC[C@H](C(=O)O)C3)c(Cl)nc12 (racemic) | 62
4 | Cc1ccccc1-c1ccsc1C=O | 93
5 | O=Cc1cccc(-c2ccc(F)cc2)c1 | 122
6 | O=C(O)[C@H]1CNC[C@@H](CCN/N=C/c2ccc(-c3cccc(Cl)c3)o2)C1 (racemic) | 69
7 | Cc1ccsc1-c1sc(/C=N/NCC[C@H]2CNC[C@H](C(=O)O)C2)cc1C (racemic) | > 50
8 | O=C(O)[C@H]1CNC[C@@H](CN/N=C/c2cnc(SCc3ccccc3)nc2)C1 (racemic) | 53
9 | O=C(O)[C@H]1CNC[C@@H](CN/N=C/c2ccccc2-c2ccc(F)cc2F)C1 (racemic) | 66
10 | O=Cc1cnc(NCc2ccccc2)nc1 | 118
11 | O=C(O)[C@H]1CNC[C@@H](CN/N=C/c2cnc(-c3ccco3)nc2)C1 (racemic) | 73
12 | O=Cc1cccc(-c2ccccc2)c1 | 111
13 | O=C(O)[C@H]1CNC[C@@H](CCN/N=C/c2cccn2-c2ccc(C(F)(F)F)cc2)C1 (racemic) | 74
14 | O=C(O)[C@H]1CNC[C@@H](CN/N=C/c2csc3ccccc23)C1 (racemic) | 82
15 | Cn1cnnc1Sc1ccc(/C=N/NC[C@@H]2CNC[C@H](C(=O)O)C2)o1 (racemic) | 84
16 | O=C(O)[C@H]1CNC[C@@H](CCN/N=C/c2ccccc2-n2cccc2)C1 (racemic) | 82
17 | O=C(O)[C@H]1CNC[C@@H](CN/N=C/c2sccc2-c2ccc(C(F)(F)F)cc2C(F)(F)F)C1 (racemic) | 88
18 | O=C(O)[C@H]1CNC[C@H](CN/N=C/c2csc3ccccc23)C1 (racemic) | > 50
19 | O=C(O)[C@H]1CNC[C@@H](CN/N=C/c2sccc2-c2ccccc2)C1 (racemic) | 85
20 | O=Cc1cnc(-c2ccc3ccccc3c2)nc1 | 110
21 | O=C(O)[C@H]1CNC[C@@H](CCN/N=C/c2ccc(-c3cccc(C(F)(F)F)c3)o2)C1 (racemic) | 70
22 | O=C(O)[C@H]1CNC[C@@H](CN/N=C/c2sccc2-c2ccc(Cl)cc2)C1 (racemic) | 80
23 | O=Cc1ccc(-c2ccc(Cl)cc2)o1 | 75
24 | O=C(O)[C@H]1CNC[C@@H](CN/N=C/c2sccc2-n2cccc2)C1 (racemic) | 86
25 | O=C(O)[C@H]1CNC[C@H](CN/N=C/c2ccc(-c3ccccc3OC(F)(F)F)o2)C1 (racemic) | > 50

Row | SMILES | Activity [%]
26 | O=C(O)[C@H]1CNC[C@@H](CN/N=C/c2sccc2-c2ccc(F)cc2F)C1 (racemic) | 80
27 | O=C(O)[C@H]1CNC[C@@H](CN/N=C/c2ccc(-c3ccc(Cl)cc3F)o2)C1 (racemic) | 67
28 | O=C(O)[C@H]1CNC[C@@H](CN/N=C/c2ccc(C#Cc3ccccc3)s2)C1 (racemic) | 51
29 | O=C(O)[C@H]1CNC[C@@H](CN/N=C/c2ccc(-c3ccccc3)[nH]2)C1 (racemic) | 85
30 | O=C(O)[C@H]1CNC[C@@H](CN/N=C/c2cnc(NCc3ccccc3)nc2)C1 (racemic) | 60
31 | COc1ccc(C=O)cc1 | 98
32 | O=Cc1ccc(-c2ccc(Br)cc2)o1 | 97
33 | Cc1ccsc1-c1ccccc1/C=N/NCC[C@@H]1CNC[C@H](C(=O)O)C1 (racemic) | 61
34 | O=C(O)[C@H]1CNC[C@@H](CN/N=C/c2cc(Br)co2)C1 (racemic) | 53
35 | O=C(O)[C@H]1CNC[C@@H](CN/N=C/c2cnc(-c3cccs3)nc2)C1 (racemic) | 60
36 | O=C(O)[C@H]1CNC[C@@H](CN/N=C/c2ccc(-c3ccccc3)o2)C1 (racemic) | 68
37 | O=C(O)[C@H]1CNC[C@@H](CN/N=C/c2ccc(-c3ccccc3Br)o2)C1 (racemic) | 36
38 | COc1ccc(/C=N/NC[C@@H]2CNC[C@H](C(=O)O)C2)cc1 (racemic) | 85
39 | O=C(O)[C@H]1CNC[C@@H](CN/N=C/c2ccc(-c3ccc(Br)cc3)o2)C1 (racemic) | 59
40 | O=C(O)[C@H]1CNC[C@@H](CCN/N=C/c2ccco2)C1 (racemic) | 60
41 | O=C(O)[C@H]1CNC[C@H](CCN/N=C/c2ccc(C#Cc3ccccc3)s2)C1 (racemic) | > 50
42 | O=C(O)[C@H]1CNC[C@@H](CN/N=C/c2ccc(-c3ccc(Cl)cc3[N+](=O)[O-])o2)C1 (racemic) | 37
43 | O=Cc1ccc2ccccc2n1 | 114
44 | O=Cc1ccc(-c2ccccc2)s1 | 112
45 | Nc1ncc(-c2ccccc2/C=N/NC[C@@H]2CNC[C@H](C(=O)O)C2)cn1 (racemic) | 93
46 | Cn1c(C=O)ccc1-c1ccc(Cl)cc1 | 101
47 | O=C(O)[C@H]1CNC[C@H](CCN/N=C/c2sccc2-n2cccc2)C1 (racemic) | > 50
48 | O=C(O)[C@H]1CNC[C@@H](CCN/N=C/c2sccc2-n2cccc2)C1 (racemic) | 72
49 | O=C(O)[C@H]1CNC[C@@H](CCN/N=C/c2ccc(-c3ccccc3C(F)(F)F)o2)C1 (racemic) | 60
50 | COc1ccccc1C=O | 108

Row | SMILES | Activity [%]
51 | O=C(O)[C@H]1CNC[C@H](CN/N=C/c2ccc(C#Cc3ccccc3)s2)C1 (racemic) | > 50
52 | O=C(O)[C@H]1CNC[C@@H](CN/N=C/c2ccccc2-c2cc(F)ccc2F)C1 (racemic) | 73
53 | O=C(O)[C@H]1CNC[C@@H](CCN/N=C/c2ccc(-c3ccc(Cl)cc3[N+](=O)[O-])o2)C1 (racemic) | 60
54 | Cc1ccsc1-c1sc(/C=N/NC[C@@H]2CNC[C@H](C(=O)O)C2)cc1C (racemic) | 74
55 | O=C(O)[C@H]1CNC[C@@H](CN/N=C/c2ccccc2-c2cccc(F)c2F)C1 (racemic) | 58
56 | O=C(O)[C@H]1CNC[C@@H](CCN/N=C/c2ccc(-c3ccn[nH]3)o2)C1 (racemic) | 72
57 | O=C(O)[C@H]1CNC[C@@H](CN/N=C/c2sccc2-c2ccccc2F)C1 (racemic) | 84
58 | Cc1ccc(-c2cccc(/C=N/NC[C@@H]3CNC[C@H](C(=O)O)C3)c2)cc1 (racemic) | 61
59 | O=Cc1cccs1 | 118
60 | O=Cc1sccc1-c1ccc(Cl)cc1Cl | 116
61 | O=C(O)[C@H]1CNC[C@@H](CCN/N=C/c2ccc(-c3ccc(Cl)cc3)o2)C1 (racemic) | 62
62 | O=C(O)[C@H]1CNC[C@@H](CCN/N=C/c2ccccc2-c2ccsc2)C1 (racemic) | 80
63 | O=C(O)[C@H]1CNC[C@@H](CN/N=C/c2cccc(-c3ccc(Cl)cc3)c2)C1 (racemic) | 52
64 | Cc1cccc2cc(C=O)c(Cl)nc12 | 103
65 | COc1cc(/C=N/NCC[C@@H]2CNC[C@H](C(=O)O)C2)cc(OC)c1O (racemic) | 62
66 | O=C(O)[C@H]1CNC[C@@H](CN/N=C/c2ccc(I)o2)C1 (racemic) | 69
67 | O=C(O)[C@H]1CNC[C@@H](CCN/N=C/c2cnc(-c3ccccn3)nc2)C1 (racemic) | 83
68 | O=Cc1ccc(-c2ccn[nH]2)o1 | 93
69 | O=Cc1ccc(-c2ccc(C(F)(F)F)cc2Cl)o1 | 98
70 | O=Cc1cnc(SCc2ccccc2)nc1 | 116
71 | O=Cc1ccc(I)o1 | 115
72 | O=Cc1ccc(C#Cc2ccccc2)s1 | 90
73 | O=Cc1ccccc1-c1ccsc1 | 106
